Measured values from ChEMBL document CHEMBL2021854, “2-Aminopyrimidine based 4-aminoquinoline anti-plasmodial agents. Synthesis, biological activity, structure-activity relationship and mode of action studies” (Eur J Med Chem, 2012).

Experiments:
[1] = tested on: Human immunodeficiency virus 2; experiment: Antiviral activity against HIV2 infected in human CEM cells assessed as inhibition of virus-induced cytopathic effect after 4 days; type: functional, organism-based; conditions: Human immunodeficiency virus 2, CCRF-CEM, 96 h
Outline: (§1)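 CEM T-lymphocytes (~3 × 10^5 cells/ml) were infected with HIV-1 IIIB or HIV-2 ROD at ~100 CCID50, then immediately plated with a range of compound concentrations. Giant cell formation was scored microscopically after 4 days at 37 °C. Cytostatic activity was tested in parallel in uninfected CEM cells.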

[2] = tested on: Human betaherpesvirus 5; experiment: Antiviral activity against Human cytomegalovirus Davis infected in HEL cells assessed as inhibition of virus plaque formation after 4 days; type: functional, organism-based; conditions: Human betaherpesvirus 5, Davis, 96 h
[3] = tested on: Feline infectious peritonitis virus; experiment: Antiviral activity against FIPV infected in cat CRFK cells assessed as inhibition of virus-induced cytopathic effect after 4 days by colorimetric formazan-based MTS assay; type: functional, cell-based; conditions: Alphacoronavirus 1, CRFK, 96 h
[4] = tested on: Vesicular stomatitis virus; experiment: Antiviral activity against Vesicular stomatitis virus infected in HEL cells assessed as inhibition of virus-induced cytopathogenicity after 4 days; type: functional, organism-based; conditions: 96 h
Outline: (§2)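 Confluent HEL or HeLa monolayers infected with 100 CCID50 of virus in the presence of varying compound concentrations.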

[5] = tested on: Vesicular stomatitis virus; experiment: Antiviral activity against Vesicular stomatitis virus infected in HeLa cells assessed as inhibition of virus-induced cytopathogenicity after 4 days; type: functional, organism-based; conditions: 96 h; outline: as §2
[6] = Cytotoxicity against MDCK cells assessed as minimum compound concentration required to causes microscopically detectable alteration of normal cell morphology; type: cell-based, Canis lupus familiaris; conditions: dog
Outline: (§3)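 Confluent, non-proliferating cell cultures were exposed to the compounds. The endpoint was the minimum concentration producing a microscopically detectable alteration of normal cell morphology.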

[7] = tested on: Coxsackievirus B4; experiment: Antiviral activity against Coxsackie virus B4 infected in african green monkey Vero cells assessed as inhibition of virus-induced cytopathogenicity after 4 days; type: functional, organism-based; conditions: Enterovirus B, 96 h
Outline: (§4)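 Confluent HEL, Vero or HeLa monolayers were inoculated with 100 CCID50 of virus in the presence of varying concentrations of compound. Cytopathicity was scored when it reached completion in untreated, virus-infected control cultures.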

[8] = tested on: Human alphaherpesvirus 3; experiment: Antiviral activity against […] expressing thymidine kinase infected in HEL cells assessed as reduction of virus plaque formation after 4 days; type: functional, cell-based; conditions: Human alphaherpesvirus 3, strain Oka vaccine, 96 h
[9] = tested on: Influenza A virus; experiment: Antiviral activity against Influenza A virus H3N2 infected in MDCK cells assessed as reduction visual scoring of virus-induced cytopathogenicity after 4 days; type: functional, organism-based; conditions: 96 h
Outline: (§5)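 MDCK monolayers infected with 100 CCID50 of influenza A (H1N1 or H3N2) or influenza B, with varying compound concentrations. Cytopathicity read when untreated infected controls reached complete CPE.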

[10] = tested on: Influenza A virus; experiment: Antiviral activity against Influenza A virus H1N1 infected in MDCK cells assessed as reduction visual scoring of virus-induced cytopathogenicity after 4 days; type: functional, organism-based; conditions: 96 h; outline: as §5
[11] = tested on: MDCK; experiment: Cytotoxicity against MDCK cells assessed as cell viability by colorimetric formazan-based MTS assay; set-up: species or system Canis lupus familiaris; conditions: dog, mdck
Outline: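 Cytotoxicity on MDCK cells; 50% cytotoxic concentration from cell viability measured by colorimetric formazan-based MTS assay.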

[12] = tested on: Influenza B virus; experiment: Antiviral activity against Influenza B virus infected in MDCK cells assessed as reduction visual scoring of virus-induced cytopathogenicity after 4 days; type: functional, organism-based; conditions: 96 h; outline: as §5
[13] = tested on: Human respirovirus 3; experiment: Antiviral activity against Parainfluenza-3 virus infected in african green monkey Vero cells assessed as inhibition of virus-induced cytopathogenicity after 4 days; type: functional, organism-based; conditions: Human respirovirus 3, Vero, 96 h; outline: as §4
[14] = Cytotoxicity against human HEL cells assessed as minimum compound concentration required to causes microscopically detectable alteration of normal cell morphology; type: cell-based; outline: as §3
[15] = tested on: Plasmodium falciparum; experiment: Resistant factor, ratio of IC50 for chloroquine-resistant Plasmodium falciparum K1 to IC50 for chloroquine-sensitive Plasmodium falciparum 3D7; type: functional
Outline: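 Resistance factor computed as IC50 against K1 divided by IC50 against 3D7, both from the [3H]hypoxanthine incorporation assay.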

[16] = tested on: Plasmodium falciparum; experiment: Antiplasmodial activity chloroquine-sensitive Plasmodium falciparum 3D7 infected in human A+ erythrocytes assessed as inhibition of [3H]-hypoxanthine incorporation after 24 hrs by scintillation counting; type: functional, organism-based
[17] = tested on: Mammalian orthoreovirus 1; experiment: Antiviral activity against Reovirus-1 infected in african green monkey Vero cells assessed as inhibition of virus-induced cytopathogenicity after 4 days; type: functional, organism-based; conditions: Mammalian orthoreovirus 1, Vero, 96 h; outline: as §4
[18] = tested on: Plasmodium falciparum; experiment: Antiplasmodial activity chloroquine-resistant Plasmodium falciparum K1 infected in human A+ erythrocytes assessed as inhibition of [3H]-hypoxanthine incorporation after 24 hrs by scintillation counting; type: functional, organism-based
[19] = tested on: Influenza A virus; experiment: Antiviral activity against Influenza A virus H1N1 infected in MDCK cells assessed as inhibition of virus-induced cytopathogenicity after 4 days by colorimetric formazan-based MTS assay; type: functional, organism-based; conditions: 96 h
[20] = Cytotoxicity against cat CRFK cells assessed as cell viability by colorimetric formazan-based MTS assay; set-up: species or system Felis catus; conditions: crfk
[21] = tested on: Human alphaherpesvirus 2; experiment: Antiviral activity against HSV2 G infected in HEL cells assessed as inhibition of virus-induced cytopathogenicity after 4 days; type: functional, organism-based; conditions: Human alphaherpesvirus 2, strain G, 96 h; outline: as §4
[22] = tested on: Coxsackievirus B4; experiment: Antiviral activity against Coxsackie virus B4 infected in human HeLa cells assessed as inhibition of virus-induced cytopathogenicity after 4 days; type: functional, organism-based; conditions: Enterovirus B, 96 h; outline: as §4
[23] = tested on: Punta Toro virus; experiment: Antiviral activity against Punta Toro virus infected in african green monkey Vero cells assessed as inhibition of virus-induced cytopathogenicity after 4 days; type: functional, organism-based; conditions: 96 h; outline: as §4
[24] = tested on: Human alphaherpesvirus 1; experiment: Antiviral activity against thymidine kinase-deficient acyclovir-resistant HSV1 KOS infected in HEL cells assessed as inhibition of virus-induced cytopathogenicity after 4 days; type: functional, organism-based; conditions: Human alphaherpesvirus 1, KOS, 96 h; outline: as §2
[25] = Cytotoxicity against african green monkey Vero cells assessed as minimum compound concentration required to causes microscopically detectable alteration of normal cell morphology; type: cell-based; conditions: chlorocebus sabaeus; outline: as §3
[26] = tested on: Human immunodeficiency virus 1; experiment: Antiviral activity against HIV1 infected in human CEM cells assessed as inhibition of virus-induced cytopathic effect after 4 days; type: functional, organism-based; conditions: Human immunodeficiency virus 1, CCRF-CEM, 96 h; outline: as §1
[27] = Inhibition of beta-hematin formation assessed as Ferriprotoporphyrin IX biomineralisation at 1 mg/ml after 24 hrs; type: functional
Outline: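 Hemin chloride (0.5 mg/ml in DMSO) mixed with 0.5 M sodium acetate buffer pH 4.4 and drug or solvent control, incubated 37 °C for 24 h. Pellet washed with DMSO to remove unreacted hemin, dissolved in 0.1 N NaOH, absorbance read at 405 nm; percent inhibition relative to control. Highest concentration tested 1 mg/ml.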

[28] = Selectivity index, ratio of CC50 for MDCK cells to IC50 for chloroquine-resistant Plasmodium falciparum K1; type: functional
Outline: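 Selectivity index computed as MTS-based CC50 on MDCK cells divided by IC50 against P. falciparum K1.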

[29] = tested on: Sindbis virus; experiment: Antiviral activity against Sindbis virus infected in african green monkey Vero cells assessed as inhibition of virus-induced cytopathogenicity after 4 days; type: functional, organism-based; conditions: 96 h; outline: as §4
[30] = tested on: Human alphaherpesvirus 3; experiment: Antiviral activity against thymidine kinase-deficient […] infected in HEL cells assessed as reduction of virus plaque formation after 4 days; type: functional, organism-based; conditions: Human alphaherpesvirus 3, 07-1, HEL, 96 h
[31] = tested on: Influenza A virus; experiment: Antiviral activity against Influenza A virus H3N2 infected in MDCK cells assessed as inhibition of virus-induced cytopathogenicity after 4 days by colorimetric formazan-based MTS assay; type: functional, organism-based; conditions: 96 h
[32] = tested on: Respiratory syncytial virus; experiment: Antiviral activity against Respiratory syncytial virus infected in human HeLa cells assessed as inhibition of virus-induced cytopathogenicity after 4 days; type: functional, organism-based; conditions: 96 h; outline: as §4
[33] = tested on: Felid alphaherpesvirus 1; experiment: Antiviral activity against Feline herpesvirus infected in cat CRFK cells assessed as inhibition of virus-induced cytopathic effect after 4 days by colorimetric formazan-based MTS assay; type: functional, organism-based; conditions: Felid alphaherpesvirus 1, CRFK, 96 h
[34] = Cytotoxicity against human HeLa cells assessed as minimum compound concentration required to causes microscopically detectable alteration of normal cell morphology; type: cell-based; outline: as §3
[35] = tested on: Influenza B virus; experiment: Antiviral activity against Influenza B virus infected in MDCK cells assessed as inhibition of virus-induced cytopathogenicity after 4 days by colorimetric formazan-based MTS assay; type: functional, organism-based; conditions: 96 h
[36] = tested on: Human betaherpesvirus 5; experiment: Antiviral activity against Cytomegalovirus AD-169 infected in HEL cells assessed as inhibition of virus plaque formation after 4 days; type: functional, organism-based; conditions: Human betaherpesvirus 5, AD169, HEL, 96 h
[37] = tested on: Human alphaherpesvirus 1; experiment: Antiviral activity against HSV1 KOS infected in HEL cells assessed as inhibition of virus-induced cytopathogenicity after 4 days; type: functional, organism-based; conditions: Human alphaherpesvirus 1, KOS, 96 h; outline: as §2
[38] = tested on: HeLa; experiment: Cytotoxicity against human HeLa cells assessed as cell viability by colorimetric formazan-based MTS assay

| Structure (SMILES) | EC50 [1] [µM] | EC50 [2] [µM] | EC50 [3] [µM] | EC50 [4] [µM] | EC50 [5] [µM] | MCC [6] [nM] | EC50 [7] [µM] | EC50 [8] [µM] | EC50 [9] [µM] | EC50 [10] [µM] | CC50 [11] [µM] | EC50 [12] [µM] | EC50 [13] [µM] | MCC [14] [µM] | Ratio IC50 [15] | IC50 [16] [µM] | EC50 [17] [µM] | IC50 [18] [µM] | EC50 [19] [µM] | CC50 [20] [µM] | other results |
| --- | --- | --- | --- | --- | --- | --- | --- | --- | --- | --- | --- | --- | --- | --- | --- | --- | --- | --- | --- | --- | --- |
| CCOC(=O)c1c(C)nc(NCCCNc2ccnc3cc(Cl)ccc23)nc1C | > 2 | 8.18 | > 100 | > 100 | > 100 | 20000 | > 100 | 9.62 | > 4 | > 4 | 58.2 | > 4 | > 100 | ≥ 100 | 2.548 | 0.0631 | > 100 | 0.161 | > 4 | > 100 | EC50 [21]: > 100 µM; EC50 [22]: > 100 µM; EC50 [23]: > 100 µM; EC50 [24]: > 100 µM; MCC [25]: > 100 µM; EC50 [26]: > 2 µM; inhibition [27]: 66%; Ratio CC50/IC50 [28]: 361.89; EC50 [29]: > 100 µM; EC50 [30]: > 20 µM; EC50 [31]: > 4 µM; EC50 [32]: > 100 µM; EC50 [33]: > 100 µM; MCC [34]: > 100 µM; EC50 [35]: > 4 µM; EC50 [36]: 8.94 µM; EC50 [37]: > 100 µM; CC50 [38]: 17.5 µM |
| CCOC(=O)c1c(C)nc(NCCNc2ccnc3cc(Cl)ccc23)nc1-c1ccccc1 | > 2 | > 4 | > 4 | > 4 | > 4 | 800 | > 4 | > 4 | > 0.16 | > 0.16 | 1.4 | > 0.16 | > 4 | 20 | 6.43 | 0.0217 | > 4 | 0.139 | > 0.16 | 7.3 | EC50 [21]: > 4 µM; EC50 [22]: > 4 µM; EC50 [23]: > 4 µM; EC50 [24]: > 4 µM; MCC [25]: 20 µM; EC50 [26]: > 2 µM; inhibition [27]: 96%; Ratio CC50/IC50 [28]: 10.04; EC50 [29]: > 4 µM; EC50 [30]: > 20 µM; EC50 [31]: > 0.16 µM; EC50 [32]: > 4 µM; EC50 [33]: > 4 µM; MCC [34]: 20 µM; EC50 [35]: > 0.16 µM; EC50 [36]: > 4 µM; EC50 [37]: > 4 µM; CC50 [38]: 7.9 µM |
| CCOC(=O)c1c(C)nc(NCCCNc2ccnc3cc(Cl)ccc23)nc1-c1ccccc1 | > 2 | 4 | > 4 | > 100 | > 100 | 800 | > 20 | > 4 | > 0.16 | > 0.16 | 0.8 | > 0.16 | > 20 | > 20 | 0.21 | 0.247 | > 20 | 0.0522 | > 0.16 | 15.9 | EC50 [21]: > 100 µM; EC50 [22]: > 100 µM; EC50 [23]: > 20 µM; EC50 [24]: > 100 µM; MCC [25]: 100 µM; EC50 [26]: > 2 µM; inhibition [27]: 100%; Ratio CC50/IC50 [28]: 15.33; EC50 [29]: > 20 µM; EC50 [30]: > 20 µM; EC50 [31]: > 0.16 µM; EC50 [32]: > 100 µM; EC50 [33]: > 4 µM; MCC [34]: > 100 µM; EC50 [35]: > 0.16 µM; EC50 [36]: 4 µM; EC50 [37]: > 100 µM; CC50 [38]: 7.07 µM |
